Data from ChEMBL document CHEMBL1145884, “Synthesis and biological activity of novel 1beta-methylcarbapenems with oxyiminopyrrolidinylamide moiety” (2003).
In brackets after ≈: the same amount, converted by molar mass. Values belong to the compound of their own block, whether it stands above or below them.

How the values were obtained:
Escherichia coli [1] = assay: Compound was evaluated for its antibacterial activity against Escherichia coli DC 2; assay type: functional
Escherichia coli [2] = assay: Compound was evaluated for its antibacterial activity against Escherichia coli CCARM 1110 MDR; assay type: functional
Enterobacter cloacae [3] = assay: Compound was evaluated for its antibacterial activity against Enterobacter cloacae P99; assay type: functional
Enterobacter cloacae [4] = assay: Antibacterial activity against Enterobacter cloacae 1321E; assay type: functional
How it was run: (§1)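 MIC was determined by agar dilution on Mueller–Hinton medium.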

Salmonella typhimurium [5] = assay: Antibacterial activity against Salmonella Typhimurium; assay type: functional, Salmonella enterica subsp. enterica serovar Typhimurium; conditions: Salmonella enterica; how it was run: as §1
Salmonella typhimurium [6] = assay: Compound was evaluated for its antibacterial activity against Salmonella Typhimurium 1; assay type: functional, Salmonella enterica subsp. enterica serovar Typhimurium; conditions: Salmonella enterica
Salmonella typhimurium [7] = assay: Compound was evaluated for its antibacterial activity against Salmonella Typhimurium 2; assay type: functional, Salmonella enterica subsp. enterica serovar Typhimurium; conditions: Salmonella enterica
Klebsiella pneumoniae [8] = assay: Compound was evaluated for its antibacterial activity against Klebsiella pneumoniae 9 ESBL; assay type: functional
Escherichia coli [9] = assay: Compound was evaluated for its antibacterial activity against Escherichia coli CCARM 1111 MDR; assay type: functional
Streptococcus pyogenes = assay: Antibacterial activity against Streptococcus pyogenes 308A; assay type: functional
Escherichia coli [10] = assay: Antibacterial activity against Escherichia coli 1507E; assay type: functional; how it was run: as §1
Escherichia coli [11] = assay: Compound was evaluated for its antibacterial activity against Escherichia coli CCARM 1113 MDR; assay type: functional
Escherichia coli [12] = assay: Compound was evaluated for its antibacterial activity against Escherichia coli CCARM 1117 MDR; assay type: functional
Escherichia coli [13] = assay: Compound was evaluated for its antibacterial activity against Escherichia coli 0157:H7; assay type: functional
Pseudomonas aeruginosa [14] = assay: Antibacterial activity against Pseudomonas aeruginosa 1592E
Pseudomonas aeruginosa [15] = assay: Compound was evaluated for its antibacterial activity against Pseudomonas aeruginosa 3 MDR; assay type: functional
Shigella sonnei = assay: Compound was evaluated for its antibacterial activity against Shigella sonnei ATCC 9290; assay type: functional
Escherichia coli [16] = assay: Compound was evaluated for its antibacterial activity against Escherichia coli CCARM 1108 MDR; assay type: functional
Escherichia coli [17] = assay: Compound was evaluated for its antibacterial activity against Escherichia coli TEM; assay type: functional
Salmonella enteritidis [18] = assay: Compound was evaluated for its antibacterial activity against […] enteritidis 3; assay type: functional, Salmonella enterica subsp. enterica serovar Enteritidis; conditions: Salmonella enterica
Salmonella typhimurium [19] = assay: Compound was evaluated for its antibacterial activity against Salmonella Typhimurium; assay type: functional, Salmonella enterica subsp. enterica serovar Typhimurium; conditions: Salmonella enterica
Escherichia coli [20] = assay: Compound was evaluated for its antibacterial activity against Escherichia coli DC 0; assay type: functional
Staphylococcus aureus [21] = assay: Antibacterial activity against Staphylococcus aureus 503; assay type: functional
Salmonella enteritidis [22] = assay: Compound was evaluated for its antibacterial activity against […] enteritidis; assay type: functional, Salmonella enterica subsp. enterica serovar Enteritidis; conditions: Salmonella enterica
Staphylococcus aureus [23] = assay: Antibacterial activity against Staphylococcus aureus SG 511; assay type: functional
Escherichia coli [24] = assay: Antibacterial activity against Escherichia coli 078; assay type: functional; how it was run: as §1
Salmonella enteritidis [25] = assay: Compound was evaluated for its antibacterial activity against […] enteritidis 2; assay type: functional, Salmonella enterica subsp. enterica serovar Enteritidis; conditions: Salmonella enterica
Pseudomonas aeruginosa [26] = assay: Antibacterial activity against Pseudomonas aeruginosa 1771M; assay type: functional; how it was run: as §1
Klebsiella pneumoniae [27] = assay: Compound was evaluated for its antibacterial activity against Klebsiella pneumoniae 2 ESBL; assay type: functional
Escherichia coli [28] = assay: Compound was evaluated for its antibacterial activity against Escherichia coli CCARM 1109 MDR; assay type: functional
Pseudomonas aeruginosa [29] = assay: Compound was evaluated for its antibacterial activity against Pseudomonas aeruginosa 1 MDR; assay type: functional
Klebsiella pneumoniae [30] = assay: Compound was evaluated for its antibacterial activity against Klebsiella pneumoniae 10 ESBL; assay type: functional
Escherichia coli [31] = assay: Compound was evaluated for its antibacterial activity against Escherichia coli CCARM 1115 MDR; assay type: functional
Klebsiella pneumoniae [32] = assay: Compound was evaluated for its antibacterial activity against Klebsiella pneumoniae 7 ESBL; assay type: functional
Klebsiella pneumoniae [33] = assay: Compound was evaluated for its antibacterial activity against Klebsiella pneumoniae 5 ESBL; assay type: functional
Klebsiella aerogenes = assay: Antibacterial activity against Klebsiella aerogenes 1522E; assay type: functional; how it was run: as §1
Escherichia coli [34] = assay: Compound was evaluated for its antibacterial activity against Escherichia coli CCARM 1116 MDR; assay type: functional
Klebsiella pneumoniae [35] = assay: Compound was evaluated for its antibacterial activity against Klebsiella pneumoniae 8 ESBL; assay type: functional
[36] = Compound was evaluated for its relative half life of hydrolysis to meropenem by partially purified porcine renal dihydropeptidase-I (DHP-I); assay type: functional; conditions: Sus scrofa
Klebsiella oxytoca = assay: Compound was evaluated for its antibacterial activity against Klebsiella oxytoca 1082E; assay type: functional
Pseudomonas aeruginosa [37] = assay: Compound was evaluated for its antibacterial activity against Pseudomonas aeruginosa 2 MDR; assay type: functional
Klebsiella pneumoniae [38] = assay: Compound was evaluated for its antibacterial activity against Klebsiella pneumoniae 4 ESBL; assay type: functional
Klebsiella pneumoniae [39] = assay: Compound was evaluated for its antibacterial activity against Klebsiella pneumoniae 1 ESBL; assay type: functional
Klebsiella pneumoniae [40] = assay: Compound was evaluated for its antibacterial activity against Klebsiella pneumoniae 6 ESBL; assay type: functional
Salmonella enteritidis [41] = assay: Compound was evaluated for its antibacterial activity against […] enteritidis 1; assay type: functional, Salmonella enterica subsp. enterica serovar Enteritidis; conditions: Salmonella enterica
Escherichia coli [42] = assay: Compound was evaluated for its antibacterial activity against Escherichia coli CCARM 1114 MDR; assay type: functional
Staphylococcus aureus [43] = assay: Antibacterial activity against Staphylococcus aureus 285; assay type: functional
Shigella flexneri = assay: Compound was evaluated for its antibacterial activity against Shigella flexneri ATCC 9199; assay type: functional
Pseudomonas aeruginosa [44] = assay: Antibacterial activity against Pseudomonas aeruginosa 9027; assay type: functional; how it was run: as §1
Escherichia coli [45] = assay: Compound was evaluated for its antibacterial activity against Escherichia coli CCARM 1112 MDR; assay type: functional
Klebsiella pneumoniae [46] = assay: Compound was evaluated for its antibacterial activity against Klebsiella pneumoniae 3 ESBL; assay type: functional
Pseudomonas aeruginosa [47] = assay: Compound was evaluated for its antibacterial activity against Pseudomonas aeruginosa ATCC 27853; assay type: functional
Escherichia coli [48] = assay: Compound was evaluated for its antibacterial activity against Escherichia coli ATCC 25922; assay type: functional
Pseudomonas aeruginosa [49] = assay: Antibacterial activity against Pseudomonas aeruginosa 1592E; remark: listed apart in the source

- MIC (Escherichia coli [1]): 0.016 µg/mL (≈ 0.0365 µM)
- MIC (Escherichia coli [2]): 0.06 µg/mL (≈ 0.137 µM)
- MIC (Enterobacter cloacae [3]): 0.13 µg/mL (≈ 0.296 µM)
- MIC (Enterobacter cloacae [4]): 0.013 µg/mL (≈ 0.0296 µM)
- MIC (Salmonella typhimurium [5]): 0.025 µg/mL (≈ 0.057 µM)
- MIC (Salmonella typhimurium [6]): 0.016 µg/mL (≈ 0.0365 µM)
- MIC (Salmonella typhimurium [7]): 0.03 µg/mL (≈ 0.0684 µM)
- MIC (Klebsiella pneumoniae [8]): 0.03 µg/mL (≈ 0.0684 µM)
- MIC (Escherichia coli [9]): 0.016 µg/mL (≈ 0.0365 µM)
- MIC (Streptococcus pyogenes): 0.013 µg/mL (≈ 0.0296 µM)
- MIC (Escherichia coli [10]): 0.025 µg/mL (≈ 0.057 µM)
- MIC (Escherichia coli [11]): 0.06 µg/mL (≈ 0.137 µM)
- MIC (Escherichia coli [12]): 0.03 µg/mL (≈ 0.0684 µM)
- MIC (Escherichia coli [13]): 0.016 µg/mL (≈ 0.0365 µM)
- MIC (Pseudomonas aeruginosa [14]): 0.391 µg/mL (≈ 0.892 µM)
- MIC (Pseudomonas aeruginosa [15]): 8 µg/mL (≈ 18.2 µM)
- MIC (Shigella sonnei): 0.016 µg/mL (≈ 0.0365 µM)
- MIC (Escherichia coli [16]): 0.03 µg/mL (≈ 0.0684 µM)
- MIC (Escherichia coli [17]): 0.016 µg/mL (≈ 0.0365 µM)
- MIC (Salmonella enteritidis [18]): 0.016 µg/mL (≈ 0.0365 µM)
- MIC (Salmonella typhimurium [19]): 0.03 µg/mL (≈ 0.0684 µM)
- MIC (Escherichia coli [20]): 0.03 µg/mL (≈ 0.0684 µM)
- MIC (Staphylococcus aureus [21]): 0.098 µg/mL (≈ 0.223 µM)
- MIC (Salmonella enteritidis [22]): 0.016 µg/mL (≈ 0.0365 µM)
- MIC (Staphylococcus aureus [23]): 0.195 µg/mL (≈ 0.445 µM)
- MIC (Escherichia coli [24]): 0.025 µg/mL (≈ 0.057 µM)
- MIC (Salmonella enteritidis [25]): ≤ 0.008 µg/mL
- MIC (Pseudomonas aeruginosa [26]): 0.195 µg/mL (≈ 0.445 µM)
- MIC (Klebsiella pneumoniae [27]): 0.03 µg/mL (≈ 0.0684 µM)
- MIC (Escherichia coli [28]): 0.06 µg/mL (≈ 0.137 µM)
- MIC (Pseudomonas aeruginosa [29]): 1 µg/mL (≈ 2.28 µM)
- MIC (Klebsiella pneumoniae [30]): 0.016 µg/mL (≈ 0.0365 µM)
- MIC (Escherichia coli [31]): 0.03 µg/mL (≈ 0.0684 µM)
- MIC (Klebsiella pneumoniae [32]): 0.06 µg/mL (≈ 0.137 µM)
- MIC (Klebsiella pneumoniae [33]): 0.016 µg/mL (≈ 0.0365 µM)
- MIC (Klebsiella aerogenes): 0.025 µg/mL (≈ 0.057 µM)
- MIC (Escherichia coli [34]): 0.016 µg/mL (≈ 0.0365 µM)
- MIC (Klebsiella pneumoniae [35]): 0.25 µg/mL (≈ 0.57 µM)
- MIC (Klebsiella oxytoca): 0.13 µg/mL (≈ 0.296 µM)
- MIC (Pseudomonas aeruginosa [37]): 8 µg/mL (≈ 18.2 µM)
- MIC (Klebsiella pneumoniae [38]): 0.03 µg/mL (≈ 0.0684 µM)
- MIC (Klebsiella pneumoniae [39]): 0.03 µg/mL (≈ 0.0684 µM)
- MIC (Klebsiella pneumoniae [40]): 0.03 µg/mL (≈ 0.0684 µM)
- MIC (Salmonella enteritidis [41]): 0.016 µg/mL (≈ 0.0365 µM)
- MIC (Escherichia coli [42]): 0.13 µg/mL (≈ 0.296 µM)
- MIC (Staphylococcus aureus [43]): 0.195 µg/mL (≈ 0.445 µM)
- MIC (Shigella flexneri): 0.016 µg/mL (≈ 0.0365 µM)
- MIC (Pseudomonas aeruginosa [44]): 0.391 µg/mL (≈ 0.892 µM)
- MIC (Escherichia coli [45]): 0.016 µg/mL (≈ 0.0365 µM)
- MIC (Klebsiella pneumoniae [46]): 0.13 µg/mL (≈ 0.296 µM)
- MIC (Pseudomonas aeruginosa [47]): 1 µg/mL (≈ 2.28 µM)
- MIC (Escherichia coli [48]): 0.016 µg/mL (≈ 0.0365 µM)
SMILES: C[C@@H](O)[C@H]1C(=O)N2C(C(=O)O)=C(S[C@@H]3CN[C@H](C(=O)N4CC/C(=N/O)C4)C3)[C@H](C)[C@H]12
- relative t1/2 (DHP-I hydrolysis vs meropenem) [36]: 1.03

- MIC (Pseudomonas aeruginosa [49]): 0.098 µg/mL (≈ 0.21 µM)
- MIC (Enterobacter cloacae [4]): 0.049 µg/mL (≈ 0.105 µM)
- MIC (Salmonella typhimurium [5]): 0.098 µg/mL (≈ 0.21 µM)
- MIC (Streptococcus pyogenes): 0.002 µg/mL (≈ 0.00428 µM)
- MIC (Escherichia coli [10]): 0.049 µg/mL (≈ 0.105 µM)
- MIC (Staphylococcus aureus [21]): 0.098 µg/mL (≈ 0.21 µM)
- MIC (Staphylococcus aureus [23]): 0.098 µg/mL (≈ 0.21 µM)
- MIC (Escherichia coli [24]): 0.025 µg/mL (≈ 0.0535 µM)
- MIC (Pseudomonas aeruginosa [26]): 0.098 µg/mL (≈ 0.21 µM)
- MIC (Klebsiella aerogenes): 0.098 µg/mL (≈ 0.21 µM)
- MIC (Staphylococcus aureus [43]): 0.195 µg/mL (≈ 0.417 µM)
- MIC (Pseudomonas aeruginosa [44]): 0.195 µg/mL (≈ 0.417 µM)
SMILES: C[C@@H](O)[C@H]1C(=O)N2C(C(=O)O)=C(S[C@@H]3CN[C@H](C(=O)N4C/C(=N\O)C(CN)C4)C3)[C@H](C)[C@H]12 (stereo partly specified)
- relative t1/2 (DHP-I hydrolysis vs meropenem) [36]: 0.31
